From ChEMBL document CHEMBL4000219, “Synthesis and biological evaluation of naphthoquinone-coumarin conjugates as topoisomerase II inhibitors” (Bioorg Med Chem Lett, 2017)
Active and inactive are the calls of the source. No cut-off for these calls is given here.

How the values were obtained:
[1] = system: Escherichia coli; test: Inhibition of Escherichia coli DNA topisomerase-1 assessed as reduction in enzyme-mediated relaxation of supercoiled pBlueScript 2 KS+ DNA substrate at 100 uM after 1 hr by agarose gel electrophoresis method
Procedure, shortened: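 2.5U E. coli TopoI acting on supercoiled monomer substrate, in 1% (v/v) DMSO. Chloroquine and etoposide as controls. Agarose gel run without ethidium bromide separates supercoiled substrate from relaxed products.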

[2] = molecular target: T1, DNA topoisomerase 2-alpha (Homo sapiens, UniProt P11388); test: Inhibition of human topoisomerase-2 alpha expressed in baculovirus infected insect cells assessed as reduction in enzyme-meditaed supercoiled pRYG DNA substrate relaxation at 100 uM in presence of buffer containing 2-mercaptoethanol after 30 mins by agarose gel electrophoresis method
T1 sequence (P11388 whole entry): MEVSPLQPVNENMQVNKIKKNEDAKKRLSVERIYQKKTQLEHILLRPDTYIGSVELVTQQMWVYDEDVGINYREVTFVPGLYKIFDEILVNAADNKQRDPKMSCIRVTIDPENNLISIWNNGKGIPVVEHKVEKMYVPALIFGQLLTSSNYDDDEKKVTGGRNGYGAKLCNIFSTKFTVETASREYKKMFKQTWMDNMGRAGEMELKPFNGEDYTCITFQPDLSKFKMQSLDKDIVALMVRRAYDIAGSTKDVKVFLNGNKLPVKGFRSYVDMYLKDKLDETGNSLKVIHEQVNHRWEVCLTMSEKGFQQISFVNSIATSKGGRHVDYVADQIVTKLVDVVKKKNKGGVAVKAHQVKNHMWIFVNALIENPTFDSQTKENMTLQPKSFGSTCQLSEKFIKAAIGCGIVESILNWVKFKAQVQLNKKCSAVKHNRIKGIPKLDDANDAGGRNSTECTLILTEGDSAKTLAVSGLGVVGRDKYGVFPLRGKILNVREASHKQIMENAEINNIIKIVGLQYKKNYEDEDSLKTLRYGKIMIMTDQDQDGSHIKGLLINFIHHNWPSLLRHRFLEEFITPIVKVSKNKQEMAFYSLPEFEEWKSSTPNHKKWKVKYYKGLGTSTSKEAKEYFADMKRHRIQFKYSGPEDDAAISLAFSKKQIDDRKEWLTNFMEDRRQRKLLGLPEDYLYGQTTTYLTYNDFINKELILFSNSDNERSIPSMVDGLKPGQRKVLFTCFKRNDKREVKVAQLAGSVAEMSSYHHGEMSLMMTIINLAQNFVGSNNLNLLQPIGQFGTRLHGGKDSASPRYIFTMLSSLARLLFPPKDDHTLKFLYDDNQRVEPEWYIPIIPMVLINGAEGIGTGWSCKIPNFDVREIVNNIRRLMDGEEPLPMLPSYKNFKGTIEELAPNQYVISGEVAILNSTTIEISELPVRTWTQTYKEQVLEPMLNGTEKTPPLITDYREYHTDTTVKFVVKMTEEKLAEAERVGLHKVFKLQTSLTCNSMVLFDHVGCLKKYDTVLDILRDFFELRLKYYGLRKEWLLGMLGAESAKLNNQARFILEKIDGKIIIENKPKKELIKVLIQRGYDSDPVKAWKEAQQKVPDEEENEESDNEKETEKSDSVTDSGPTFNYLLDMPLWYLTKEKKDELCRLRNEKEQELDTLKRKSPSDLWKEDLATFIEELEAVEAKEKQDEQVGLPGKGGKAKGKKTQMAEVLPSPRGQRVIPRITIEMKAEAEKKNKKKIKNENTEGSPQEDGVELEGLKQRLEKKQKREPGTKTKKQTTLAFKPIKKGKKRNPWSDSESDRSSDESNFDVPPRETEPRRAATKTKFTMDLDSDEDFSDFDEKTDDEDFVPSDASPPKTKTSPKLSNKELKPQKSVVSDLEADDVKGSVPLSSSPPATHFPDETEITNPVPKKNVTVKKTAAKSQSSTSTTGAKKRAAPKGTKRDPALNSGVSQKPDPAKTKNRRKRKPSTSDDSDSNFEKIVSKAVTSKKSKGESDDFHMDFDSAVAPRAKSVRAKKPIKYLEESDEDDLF
Procedure, shortened: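 2U hTopoII on covalently closed negatively supercoiled pRYG plasmid, in 1% (v/v) DMSO. Home-made reaction buffer with 2-mercaptoethanol as reducing agent. Etoposide, ICRF-187 and merbarone as controls. Agarose gel run without ethidium bromide separates supercoiled substrate from relaxed topoisomers.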

[3] = system: Escherichia coli; test: Inhibition of Escherichia coli DNA topisomerase-1 assessed as reduction in enzyme-mediated unwinding activity at 100 uM using ladder of partially relaxed pBlueScript 2 KS+ DNA as substrate after 1 hr by agarose gel electrophoresis method
Procedure, shortened: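 E. coli TopoI unwinding assay for intercalation: a ladder of partially relaxed forms as substrate, in 1% (v/v) DMSO. Chloroquine as control. Agarose gel run without ethidium bromide separates the ladder from relaxed products.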

[4] = system: Escherichia coli; test: Inhibition of Escherichia coli DNA gyrase assessed as reduction in enzyme-mediated supercoiling activity at 100 uM using ladder of partially relaxed pBlueScript 2 KS+ DNA as substrate after 1 hr by agarose gel electrophoresis method
Procedure, shortened: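 2.5U E. coli DNA gyrase acting on a ladder of partially relaxed forms as substrate, in 1% (v/v) DMSO. Agarose gel run without ethidium bromide separates the relaxed ladder from monomeric supercoiled product.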

[5] = molecular target: T1, DNA topoisomerase 2-alpha; test: Inhibition of human topoisomerase-2 alpha expressed in baculovirus infected insect cells assessed as reduction in enzyme-meditaed supercoiled pRYG DNA substrate relaxation in presence of buffer containing DTT after 30 mins by agarose gel electrophoresis method
Procedure, shortened: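 hTopoII relaxation of supercoiled pRYG plasmid in commercial DTT-containing reaction buffer, with compounds at 10, 30 and 100. Gel bands quantified as percent inhibition. Three independent assays, mean + SEM.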

[6] = molecular target: T1, DNA topoisomerase 2-alpha; test: (§1) Inhibition of human topoisomerase-2 alpha ATPase activity expressed in baculovirus infected insect cells assessed as disappearance of NADH at 10 uM using pBR322 DNA as substrate preincubated for 10 mins followed by ATP addition measured up to 35 mins by spectrophotometric based pyruvate kinase/lactate dehydrogenase coupled enzyme assay relative to control
Procedure, shortened: (§2)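 hTopoII ATPase measured in an ATPase/pyruvate kinase/lactate dehydrogenase linked assay as decline of NADH absorbance at 340 nm. Activity expressed as percent of 1% DMSO control.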

[7] = molecular target: T1, DNA topoisomerase 2-alpha; test: as §1, with “at 30” for “at 10”; procedure, shortened: as §2
[8] = molecular target: T1, DNA topoisomerase 2-alpha; test: as §1, with “at 100” for “at 10”; procedure, shortened: as §2
[9] = molecular target: T1, DNA topoisomerase 2-alpha; test: Inhibition of human topoisomerase-2 alpha expressed in baculovirus infected insect cells assessed as reduction in enzyme-meditaed supercoiled pRYG DNA substrate relaxation at 100 uM in presence of buffer containing DTT after 30 mins by agarose gel electrophoresis method
Procedure, shortened: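 2U hTopoII on covalently closed negatively supercoiled pRYG plasmid, in 1% (v/v) DMSO. Commercial reaction buffer containing DTT. Etoposide, ICRF-187 and merbarone as controls. Agarose gel run without ethidium bromide separates supercoiled forms from relaxed topoisomers.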

[10] = molecular target: T1, DNA topoisomerase 2-alpha; test: Poison activity at human topoisomerase-2 alpha expressed in baculovirus infected insect cells assessed as stabilization of cleavage complex at 100 uM using pRYG DNA as substrate after 10 mins by ethidium bromide staining based agarose gel electrophoresis method
Procedure, shortened: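 Cleavage assay: 10U hTopoII on negatively supercoiled pRYG plasmid, in 1% (v/v) DMSO. Etoposide as positive control. Agarose gel run in the presence of ethidium bromide separates supercoiled substrate from linearized plasmid intermediate.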

In the case of `O=C1C(O)=C(C(c2ccc(F)cc2)c2c(O)c3ccccc3oc2=O)C(=O)c2ccccc21` (centres undefined), the inhibition [1] is reported as “inactive”, the inhibition [2] is reported as “Active” and the inhibition [3] is reported as “inactive”. The inhibition [4] was “inactive”, the IC50 [5] was 10 to 30 µM and the inhibition [6] was 67%. For the same molecule, the inhibition [7] was 90%, the inhibition [8] was 94% and the inhibition [9] was “Active”. The Activity [10] was “inactive”.

In the case of `O=C1C(O)=C(C(c2ccccc2F)c2c(O)c3ccccc3oc2=O)C(=O)c2ccccc21` (centres undefined), the inhibition [1] is reported as “inactive”, the inhibition [2] is reported as “Active” and the inhibition [3] is reported as “inactive”. The inhibition [4] was “inactive”, the IC50 [5] was 10 to 30 µM and the inhibition [6] was 24%. The inhibition [7] was 30%, the inhibition [8] was 82% and the inhibition [9] was “Active”. The Activity [10] was “inactive”.

`O=C1NC(=S)NC(=O)C1C(=O)Nc1ccccc1` was tested, and the inhibition [2] was “inactive” and the inhibition [9] was “Active”.

In the case of `COc1cc([C@@H]2c3cc4c(cc3[C@@H](O[C@@H]3O[C@@H]5CO[C@@H](C)O[C@H]5[C@H](O)[C@H]3O)[C@H]3COC(=O)[C@H]23)OCO4)cc(OC)c1O`, the inhibition [2] is reported as “inactive”, the inhibition [9] is reported as “Active” and the Activity [10] is reported as “Active”.

`O=C1C(O)=C(C(c2ccc3c(c2)OCO3)c2c(O)c3ccccc3oc2=O)C(=O)c2ccccc21` (centres undefined) was tested, and the inhibition [1] was “inactive”, the inhibition [2] was “Active” and the inhibition [3] was “inactive”. The inhibition [4] was “inactive”, the IC50 [5] was 10 to 30 µM and the inhibition [6] was 43%. For the same molecule, the inhibition [7] was 67%, the inhibition [8] was 94% and the inhibition [9] was “Active”. For the same molecule, the Activity [10] was “inactive”.

In the case of `O=C1C(O)=C(C(c2ccc([N+](=O)[O-])cc2)c2c(O)c3ccccc3oc2=O)C(=O)c2ccccc21` (centres undefined), the inhibition [1] is reported as “inactive”, the inhibition [2] is reported as “Active” and the inhibition [3] is reported as “inactive”. For the same molecule, the inhibition [4] was “inactive”, the IC50 [5] was 10 to 30 µM and the inhibition [6] was 34%. The inhibition [7] was 39%, the inhibition [8] was 61% and the inhibition [9] was “Active”. For the same molecule, the Activity [10] was “inactive”.

In the case of `CCN(CC)CCCC(C)Nc1ccnc2cc(Cl)ccc12` (centres undefined), the inhibition [1] is reported as “Active”.

In the case of `O=C(O)c1cn(C2CC2)c2cc(N3CCNCC3)c(F)cc2c1=O`, the inhibition [4] is reported as “Active”.

For `O=C1C(O)=C(C(c2ccc(Cl)cc2)c2c(O)c3ccccc3oc2=O)C(=O)c2ccccc21` (centres undefined), the inhibition [1] was “inactive”, the inhibition [2] was “Active” and the inhibition [3] was “inactive”. The inhibition [4] was “inactive”, the IC50 [5] was 10 to 30 µM and the inhibition [6] was 61%. For the same molecule, the inhibition [7] was 78%, the inhibition [8] was 94% and the inhibition [9] was “Active”. The Activity [10] was “inactive”.

With `O=C1C(O)=C(C(c2ccc(Br)cc2)c2c(O)c3ccccc3oc2=O)C(=O)c2ccccc21` (centres undefined) the inhibition [1] was “inactive”, the inhibition [2] was “Active” and the inhibition [3] was “inactive”. The inhibition [4] was “inactive”, the IC50 [5] was 10 to 30 µM and the inhibition [6] was 40%. The inhibition [7] was 57%, the inhibition [8] was 96% and the inhibition [9] was “Active”. For the same molecule, the Activity [10] was “inactive”.

For `C[C@@H](CN1CC(=O)NC(=O)C1)N1CC(=O)NC(=O)C1`, the inhibition [2] was “inactive” and the inhibition [9] was “Active”.

In the case of `O=C1C(O)=C(C(c2ccccc2)c2c(O)c3ccccc3oc2=O)C(=O)c2ccccc21` (centres undefined), the inhibition [1] is reported as “inactive”, the inhibition [2] is reported as “Active” and the inhibition [3] is reported as “inactive”. The inhibition [4] was “inactive”, the IC50 [5] was 10 to 30 µM and the inhibition [6] was 69%. The inhibition [7] was 87%, the inhibition [8] was 94% and the inhibition [9] was “Active”. For the same molecule, the Activity [10] was “inactive”.
